# Source: PubChem
# Most compounds without a hit are left out; they make up all but 1.7% or so of the library.
# CaV13 ICDI inh: Disruptors of the CACNA1D IQ motif to Ca2+-dependent inactivation inhibitor domain association, primary screening, Förster resonance energy transfer in intact living … | inhibition, % at 12.3 µM | AID 743397 | 340,000 tested, 0.098% active | HEK cells, CFP/YFP FRET ICDI-IQ, plate reader, 10 min; percent FRET-ratio fall versus neutral wells;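 active means mean replicate inhibition of at least 30% and at least 1% of replicates passing that level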;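 further: 0% = median of the neutral control wells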
# F508del corr: CFTR F508del correction in bronchial cells; CFBE cells, YFP halide quenching; stimulated with forskolin plus potentiator P3; % fluorescence drop versus neutral controls; activity (quench increase), % at 7.58 µM; 350,000 tested, 0.36% active; AID 720511;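 active means mean added fluorescence quench of at least 8% versus neutral control, with both replicates also reaching 8%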;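 further: cells transiently co-express mutant CFTR-F508del with the halide-sensitive YFP; corrector assay measuring rescue of mutant channel to the surface after 24 h compound exposure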
# Cneo AK release: causes C. neoformans cell lysis; adenylate kinase release luminescence, 4 h; normalised: neutral wells 0, clomiphene wells 100; lysis activity, % at 15 µM; 360,000 tested, 0.2% active;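 active means mean lysis activity across replicates of at least 80%, whatever share of replicates individually reach that level; inactive means mean lysis activity below 80%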
#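 Assay system: Cryptococcus neoformans yeast cells / Dosing: single-point compound dose / Timing: 4 h at 37 °C static, read 1 h later / Measured by: luminescence of released adenylate kinase using an AK detection reagent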
# rRNA inh HTS: inhibitors of bacterial rRNA selective over humanized ribosomes | E. coli WT GFP vs humanized-ribosome RFP mutants, fluorescence, 24 h; stronger effect = lower value; DMSO median 0, no signal -100 | GFP signal change (wild-type ribosome), % (concentration not given with the values) | AID 720706 | 350,000 tested, 1.6% active;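 active means significant combined selectivity score with lowered wild-type GFP, culture density cut under 30%, mutant RFP and density less affected; inactive means any of these conditions unmet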
# Active calls of the source: *; nt = not tested or not shown; + = active, no number.
SMILES,CaV13 ICDI inh,F508del corr,Cneo AK release,rRNA inh HTS
O=C1NN(c2cccc(Br)c2)C(=O)/C1=C\c1ccc(O)cc1,-16.9,8.6*,0.1,-2.7
CC(C)C#Cc1ccc([C@@H]2[C@H](CO)N3CCCCN(C(=O)c4ccc5c(c4)OCO5)C[C@@H]23)cc1,nt,-0.7,110.9*,-31.8
CN(Cc1ccco1)c1ncnc2ccc(-c3ccc4c(c3)OCO4)cc12,-5.3,-4.4,2.3,16.6
CCCOc1ccc(N2C(=O)CC(SCCc3nc4ccccc4[nH]3)C2=O)cc1 (stereo not drawn),4.9,-1.7,nt,-30.6*
C[C@@H]1CN([C@H](C)CO)C(=O)c2cc(-c3ccccc3)cnc2O[C@H]1CN(C)C(=O)C1CCCCC1,nt,-1.3,-1.3,-0.6
CN1C(=O)c2cc(NS(=O)(=O)c3cccc(F)c3)ccc2OC[C@H]2O[C@H](CC(=O)O)CC[C@H]21,nt,-2.7,96.5*,-2.1
COC(=O)c1cccc(NC(=S)Nc2ccc(Cl)c(Cl)c2)c1,-3.7,1.1,-3.9,-47.7*
COc1cc(/C=C/c2ccc3cccc(O)c3n2)ccc1O,-5.7,1.0,-5.8,-58.5
O=C(c1ccco1)N1CCN(c2ncnc3c2cnn3-c2ccccc2)CC1,-6.3,nt,-1.8,nt
COc1ccc2c3c(n(C)c2c1)[C@@H](CO)N(C)CC31CCN(S(=O)(=O)c2cccs2)CC1,nt,-0.6,nt,-5.0
CCOC(=O)C1=C2c3cc(OC)c(OC)cc3CC(C)(C)N2C(=O)C1=O,-2.8,nt,10.5,-2.6
COc1ccc2c3c(n(C)c2c1)[C@@H](CO)N(C(=O)Nc1ccc(F)cc1)CC31CCN(S(=O)(=O)c2cccc(F)c2)CC1,nt,4.0,nt,-0.9
C[C@@H]1CN([C@H](C)CO)C(=O)c2cc(NC(=O)c3ccncc3)ccc2O[C@@H](C)CCCCO[C@@H]1CN(C)S(=O)(=O)c1ccc(Cl)cc1,nt,-1.6,44.7,-0.7
O=S(=O)(c1cccs1)N1CCCCN2[C@H](CO)[C@H](c3ccc(C4=CCCC4)cc3)[C@@H]2C1,nt,-0.9,2.6,-6.8
O=c1[nH]c(CN2CCN(c3ccc(O)cc3)CC2)nc2scc(-c3ccc(Cl)cc3)c12,-7.0,13.1*,nt,-24.4*
Cc1nonc1OCCN1CCN(c2ccc([N+](=O)[O-])cc2)CC1,-2.6,0.3,nt,-23.0*
O=C(C[C@H]1CC[C@H]2[C@@H](COC[C@@H](O)CN2S(=O)(=O)c2ccc(F)cc2)O1)NCC1CC1,nt,0.7,0.3,0.1
O=C(NNC(=S)NC1CCCCC1)c1sc2ccccc2c1Cl,-18.3,nt,nt,-19.5*
C[C@@H]1CN([C@@H](C)CO)C(=O)c2cc(NC(=O)Nc3ccc(F)cc3)ccc2O[C@@H](C)CCCCO[C@H]1CN(C)S(=O)(=O)c1cn(C)cn1,nt,0.5,9.5,-2.0
COc1ccc(CC(=O)OCC(=O)c2c(N)n(C)c(=O)n(C)c2=O)cc1OC,-4.7,4.2,-2.2,3.4
O=C1C2CC=C(Cl)CC2C(=O)N1CCc1c[nH]c2ccccc12 (stereo not drawn),nt,nt,-2.0,-25.5*
COc1cc(CNCc2ccccn2)ccc1OCc1cccc(Cl)c1,-7.0,-1.8,2.5,-41.2*
COc1ccc(OC)c(S(=O)(=O)Nc2cccc3ccccc23)c1,-17.7,0.1,2.3,-25.4*
O=C(O)CN1C(=O)/C(=C\c2ccccc2OCc2ccc(F)cc2)SC1=S,-19.3,-2.7,-1.8,-39.0*
CCC(=O)N1C[C@H](C)[C@@H](OC)CN(C)C(=O)c2cc(NS(C)(=O)=O)ccc2OC[C@H]1C,nt,-0.9,-1.2,2.6
SMILES,CaV13 ICDI inh,F508del corr,Cneo AK release,rRNA inh HTS
N#Cc1c2ccc(O)cc2n2ccccc12,+,-4.4,nt,-28.4
C[C@H]1CN([C@@H](C)CO)S(=O)(=O)c2ccc(C#CC3CCCCC3)cc2O[C@H]1CN(C)Cc1cccnc1,nt,9.9*,-3.6,-3.2
CS(=O)(=O)n1nc(-c2cccnc2)nc1NCc1ccccc1,5.0,-0.9,nt,4.5
Nc1ccccc1Sc1nc2ccccc2[nH]1,-19.8,1.4,nt,nt
CC1=C(C(=O)N(C)C)CC(CC(=O)NCc2cccc3ccccc23)C(=O)N1CCCN1CCCC1=O (stereo not drawn),-6.1,8.3*,-2.9,10.0
COc1ccc(NC(=O)Nc2ccc3c(c2)C(=O)N([C@H](C)CO)C[C@H](C)[C@@H](CN(C)C(=O)Nc2ccc(F)cc2)O3)cc1,nt,-0.7,-23.9,0.7
CCCCCn1c(=O)[nH]c2cc(C(=O)NC3CCN(Cc4ccccc4)CC3)ccc2c1=O,-3.9,0.4,-0.9,0.9
CCC(=O)N1CC2(CCN(Cc3cccnc3)CC2)c2c(n(C)c3cc(OC)ccc23)[C@H]1CO,nt,-3.8,nt,1.6
